Source: PubChem
This is a sample that favours compounds with a hit; in the whole collection about 3.7% have one here.
Kir21 block: Kir2.1 (mouse) channel inhibition; P35561; HEK293-Kir2.1, FluxOR thallium flux fluorescence; stronger effect = lower value; B-score at 10 µM; 310,000 tested, 0.85% active; AID 1672;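 active means fluorescence ratio B-score at or below minus 3 SD of library scores, with starting-brightness B-score within 2 SD, cut at about -4.2 in these data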;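 further: channel flux triggered by added potassium and thallium sulfate stimulus; B-score of peak minus minimum fluorescence over baseline after thallium stimulus; more negative B-score means stronger Kir2.1 block with less thallium influx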
KCNK9 block: blocks the human KCNK9 two-pore domain potassium channel | B-score at 10 µM | 310,000 tested, 1.2% active | HEK293 KCNK9, FluxOR thallium flux fluorescence; stronger effect = lower value;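 active means ratio B-score over 3 SD below the library mean, with starting fluorescence within 5 SD of its mean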;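 further: negative B-score means less thallium flux so channel inhibition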
hERG protect: shields human hERG channel from block by proarrhythmic agents; activation (rescue from dofetilide block), less the hit threshold, % at 10 µM; CHO-hERG, FluxOR thallium flux, dofetilide IC70 present; 310,000 tested, 0.51% active; AID 1511;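 active means activation above the mean of controls blocked by dofetilide plus 5 SD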;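 further: thallium influx through hERG after potassium depolarization seen as dye fluorescence rise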
KCNQ1 act: potentiators or activators of human KCNQ1 potassium channel; CHO-K1 KCNQ1, thallium flux FluxOR fluorescence; stronger effect = higher value; B-score at 10 µM; 310,000 tested, 0.35% active;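 active means fluorescence ratio B-score, a plate-corrected score, at least three library SD, with initial intensity B-score within 5 SD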
Target sequence (P51787 whole entry, looked up): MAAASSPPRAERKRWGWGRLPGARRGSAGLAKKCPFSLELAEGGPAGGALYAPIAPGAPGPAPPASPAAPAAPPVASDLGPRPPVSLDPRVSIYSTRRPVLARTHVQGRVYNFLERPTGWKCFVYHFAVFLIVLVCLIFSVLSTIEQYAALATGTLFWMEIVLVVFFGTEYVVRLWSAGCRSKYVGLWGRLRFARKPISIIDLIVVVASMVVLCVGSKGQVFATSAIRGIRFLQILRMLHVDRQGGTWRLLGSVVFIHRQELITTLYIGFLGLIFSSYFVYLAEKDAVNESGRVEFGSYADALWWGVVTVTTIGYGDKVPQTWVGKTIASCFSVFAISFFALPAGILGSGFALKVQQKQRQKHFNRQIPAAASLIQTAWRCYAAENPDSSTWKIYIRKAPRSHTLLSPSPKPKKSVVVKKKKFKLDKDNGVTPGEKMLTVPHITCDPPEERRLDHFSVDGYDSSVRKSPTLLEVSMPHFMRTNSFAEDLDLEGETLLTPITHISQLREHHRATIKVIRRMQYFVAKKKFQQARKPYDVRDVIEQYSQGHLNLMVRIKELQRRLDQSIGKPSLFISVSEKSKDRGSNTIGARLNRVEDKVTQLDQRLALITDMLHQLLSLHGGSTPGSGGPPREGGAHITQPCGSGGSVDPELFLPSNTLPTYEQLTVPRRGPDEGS
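Material: CHO-K1 cells stably expressing KCNQ1. Medium: assay buffer for compound exposure, DMSO matched across wells. Reagent: K+/Tl+ depolarizing stimulus. Compound dosing: single-concentration screen. Times: 37 °C overnight plating, 90-min dark dye load, 20-min compound pretreatment. Technique: FluxOR Tl+ flux fluorescence.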
KCNK3 inh: human KCNK3 channel inhibition, primary screen; AID 602410; CHO-KCNK3 thallium flux, FluxOR fluorescence; stronger effect = lower value; O14649; B-score at 10 µM; 340,000 tested, 0.84% active;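 active means B-score under library mean minus 4 SD, starting fluorescence ratio at most library mean plus 5 SD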;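 further: more negative B-score means stronger inhibition of thallium flux through KCNK3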
KCNQ1 inh: human KCNQ1 channel inhibition | P51787 | CHO-K1 KCNQ1, FluxOR thallium flux fluorescence; stronger effect = higher value | B-score at 10 µM | 310,000 tested, 1.3% active | AID 2642;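 active means compounds whose thallium flux B-score, printed positive for inhibition, exceeds three library SD while starting fluorescence stays within three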;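 further: channel opened by potassium depolarization with thallium stimulus after 20 min compound exposure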
KCNK9 inh conf: confirmation of human KCNK9 potassium channel inhibitors | 4,900 tested, 43% active | inhibition, % at 10 µM | HEK293 KCNK9 cells, FluxOR thallium flux fluorescence | shares compounds with KCNK9 block;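 active means thallium signal inhibited by more than 5 SD of the compound-free buffer control wells, on both duplicate plates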;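 further: 0% = assay buffer control wells without compound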
Kir21 sel: tests whether KCNK9 modulators also affect mouse Kir2.1 | shares compounds with KCNK9 block | Kir2.1 cells, FluxOR thallium flux fluorescence | inhibition, % at 10 µM | 4,900 tested, 4% active;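 active means thallium signal drop more than 5 SD beyond the mean of the no-compound control wells, seen in both duplicate plates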;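 further: signal is fluorescence rise after thallium addition divided by baseline fluorescence; plate controls were assay buffer only for no effect and full block by chlorpromazine control for full effect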
HEK293 Tl ctr: second check of KCNK9 modulator effects in non-induced HEK293 cells. shares compounds with KCNK9 block. FluxOR thallium flux. inhibition, % at 10 µM. 4,900 tested, 40% active;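 active means thallium signal drop beyond 5 SD of the untreated control mean, on both duplicate plates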;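 further: plate controls were buffer only IC0 wells for no effect and SID17386958 at its maximal inhibitory level for full effect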
* hit, by the source's call; i = inactive; · = not tested or not shown.

SMILES	Kir21 block	KCNK9 block	hERG protect	KCNQ1 act	KCNK3 inh	KCNQ1 inh	KCNK9 inh conf	Kir21 sel	HEK293 Tl ctr
CC(C)(C)C1CCc2onc(C(=O)NCc3ccc(F)cc3)c2C1 (centres undefined)	0.63	i	-9	i	i	i	i	i	i
COc1ccc(C(=O)N2CCCC(c3nc(-c4ccc(OC)c(OC)c4)no3)C2)c(OC)c1 (centres undefined)	-0.04	i	-8	i	i	i	·	·	·
Nc1cc(C(=O)N/N=C/c2cccc([N+](=O)[O-])c2)n[nH]c1=O	0.27	i	-3	i	i	i	·	·	·
O=S(=O)(c1ccc(Cl)c(C(F)(F)F)c1)N1CCN(CC(O)COCC2CCCO2)CC1 (centres undefined)	-0.5	i	-8	i	i	i	·	·	·
Cc1ccc2ccc(C(Nc3ccccn3)c3ccccc3)c(O)c2n1 (centres undefined)	-0.19	i	-10	i	i	i	i	i	i
O=C(/C=C/c1cccc([N+](=O)[O-])c1)c1ccc([N+](=O)[O-])o1	-0.99	i	-22	i	i	i	·	·	·
CCN(Cc1ccc(OC)c(F)c1)C(=O)CCl	0.17	i	-14	i	i	i	·	·	·
COc1cc(NS(=O)(=O)c2ccc(NC(=O)CCC(=O)O)cc2)nc(OC)n1	1.4	i	-1	i	i	i	·	·	·
COC(=O)c1[nH]c(C)c(/C(O)=C2\C(=O)C(=O)N(CCN3CCOCC3)C2c2ccc(C)o2)c1C (centres undefined)	-0.01	i	-6	i	i	i	·	·	·
CCCCCCCOC1(c2ccccc2)OC(=O)c2ccccc21 (centres undefined)	-0.25	-16*	-16	i	i	i	70%*	i	48%*
CCCN(CC(=O)Nc1ccccc1C)C(=O)C1CCN(S(=O)(=O)c2ccccc2C(F)(F)F)CC1	-1.8	i	-8	i	i	i	·	·	·
CN(Cc1cnccn1)Cc1cn(Cc2ccccc2)nc1-c1ccc2c(c1)OCO2	-1.2	i	-16	i	i	i	i	i	i
Cc1ccc(NC(=O)N(Cc2ccco2)Cc2cc3cc(C)cc(C)c3nc2Cl)cc1	0.32	i	-9	i	·	i	·	·	·
COc1ccc(NC(=S)N(CCN2CCOCC2)Cc2cc3cc4c(cc3[nH]c2=O)OCO4)cc1	1.4	i	-3	i	·	i	·	·	·
OC(COC(c1ccccc1)c1ccccc1)CN1CCN(c2cccc(Cl)c2)CC1 (centres undefined)	0.65	i	-12	i	i	i	i	i	i
CSCCC(NC(=O)C1CCC(C)CC1)C(=O)NCCN1CCC(C)CC1 (centres undefined)	-2.2	i	-6	i	i	i	·	·	·
CCOc1ccc(S(=O)(=O)N2CC(=O)Nc3ccccc32)cc1	0.37	i	-7	i	i	i	·	·	·
N=c1c2c(-c3ccccc3)c(-c3ccccc3)n(Cc3ccco3)c2ncn1Cc1ccccc1	-5.9*	-15*	-31	i	i	10*	60%*	52%*	28%*
CCCCn1c(N)c(N(C(=O)CSc2nncn2-c2ccccc2C)C2CCCC2)c(=O)[nH]c1=O	·	·	·	·	i	·	·	·	·
O=C(CSc1ccc(-c2ccc(Cl)cc2)nn1)N1CCCc2ccccc21	1.3	i	-15	i	i	i	i	i	i
CC1(C)CC(=O)C=C(Nc2ccc(Cl)cc2)C1	1.7	i	-2	i	i	i	·	·	·
Cc1nn(-c2ccc(Cl)nn2)c(=O)c2ccccc12	-0.11	i	1	i	i	i	·	·	·
Cc1ccc(N2C(=O)Nc3ccc(Br)cc3C2(O)C(=O)NCCN(C)C)cc1C (centres undefined)	-2.3	i	-5	i	i	i	·	·	·
N#Cc1nc(Cc2ccccc2)oc1N1CCN(c2cccc(Cl)c2)CC1	0.32	-11*	-9	i	i	i	38%*	i	i
Cc1cc(C)cc(C(=O)N2CC(C)SC2=Nc2cccc(S(=O)(=O)N(C)C)c2)c1 (centres undefined)	-0.78	-12*	-1	i	i	i	64%*	i	34%*
SMILES	Kir21 block	KCNK9 block	hERG protect	KCNQ1 act	KCNK3 inh	KCNQ1 inh	KCNK9 inh conf	Kir21 sel	HEK293 Tl ctr
Cc1ccccc1N1CCN(C2CCCN(C(=O)c3cnsn3)C2)CC1 (centres undefined)	1	i	-10	i	i	i	i	i	i
O=C(CCC1CCCC1)Nc1cc(C(F)(F)F)ccc1N1CCOCC1	-0.04	i	-11	i	i	i	·	·	·
Cc1cc2ccccc2n1CCNC(=O)c1ccccc1	-0.44	-9.6*	-12	i	i	i	36%*	i	25%*
COc1cccc([C@@H]2Oc3ccc(OC)cc3C(=O)[C@H]2OC(=O)N[C@H](C)C2CCCCC2)c1	0.05	-8.7*	-6	i	·	i	49%*	i	42%*
Cc1ccccc1-c1nc(CN2CCSCC2)c(C)o1	0.28	i	-12	i	i	i	·	·	·
CC(=O)c1ccc(OCCCCCCCOc2ccc(C(C)=O)cc2)cc1	0.75	-8.8*	0	i	i	i	i	i	i
Cc1[nH]n(-c2ccccc2)c(=O)c1N=Nc1ccccc1O	-1.2	i	-3	i	i	i	·	·	·
CCCOc1ccc2c3c(c(=O)oc2c1OCCC)CCCC3	0.23	-12*	-6	i	i	i	74%*	i	31%*
Cc1ccc(NC(=O)CN2CCc3cc4c(cc3C2C)OCCCO4)cc1 (centres undefined)	0.12	i	-12	i	i	i	·	·	·
COc1cc(OC)cc(-c2cc3nc4c(c(N5CCN(c6ncccn6)CC5)n3n2)CCCC4)c1	1.3	-8.3*	-10	i	-10*	i	31%*	i	34%*
O=C(COC(=O)c1ccc2ccccc2c1O)NCC(F)(F)F	1.5	i	-7	i	i	i	·	·	·
CCCCCCOC1(c2ccccc2)OC(=O)c2ccccc21 (centres undefined)	0.35	-15*	-14	i	i	i	79%*	i	50%*
CC(Oc1cccc(Cl)c1)C(=O)Nc1cc(S(=O)(=O)N2CCOCC2)ccc1N1CCCC1 (centres undefined)	-0.93	i	-16	i	i	i	·	·	·
COc1cc2c(cc1OC)-c1nnc(-c3ccco3)n1C1(CCCC1)C2	1.2	-13*	-8	i	i	i	46%*	i	28%*
Cc1c(Cl)cccc1NC(=O)N1CCCN(c2nc(-c3ccccc3)ns2)CC1	0.88	i	-10	i	i	i	·	·	·
